Consider seven molecules from ChEMBL document CHEMBL5046283, “Design, Synthesis, and Biological Evaluation of the First Inhibitors of Oncogenic CHD1L” (J Med Chem, 2022).

Data set [1] is described as follows: Cytotoxicty against CRC042 patient-derived tumor organoids assessed as reduction in cell viability incubated for 72 hrs by CellTiter Glo assay. The conditions noted are these: Homo sapiens, Neoplasm. In kind it is functional. In short, it runs like this: (§1)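 Patient cells washed with PBS, digested with TrypLE and passed through a 100 μm strainer. Seeded at 5,000 cells/well with 2% Matrigel and left 72 h to self-assemble as organoids, then dosed for 72 h. CellTiter Glo 3D added 1:1, 45 min at room temperature with shaking, luminescence read. Normalised to 0.5% DMSO; triplicate experiments, technical n = 3.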
(Cellular ATP, detected with luciferase, serves as a proxy for viable cell number.)

Data set [2] is described as follows: Inhibition of recombinant catalytic CHD1L (unknown origin) preincubated for 10 mins followed by ATP addition measured after 1 hr by plate reader analysis. Further details: species or system Homo sapiens. In short, it runs like this:
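800 nM catalytic CHD1L and 200 nM mononucleosome preincubated with inhibitor for 10 min at 37 °C in 50 mM Tris pH 7.5, 50 mM NaCl, 5 mM MgCl2, 2 mM DTT, 5% glycerol. Reaction started with 10 μM ATP, 1 h at 37 °C. Phosphate sensor added (500 nM), fluorescence read at ex 430/em 450. No-enzyme background; normalised to DMSO; triplicate.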

The test system of data set [3] is SW-620. Put plainly: Cytotoxicity against human SW-620 tumor organoid assessed as reduction in cell viability incubated for 72 hrs by CellTiter Glo assay. The data set is classed as functional, cell-based. The conditions noted are these: SW-620, 72 h.
Data set [4] is described as follows: Inhibition of CHD1L-mediated TCF transcription in human SW-620 M-phenotype cells incubated for 24 hrs by TOPflash luciferase reporter assay. In kind it is cell-based. The following applies: SW-620, 24 h. In short, it runs like this:
(§2)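 M-Phenotype cells seeded at 20,000 (SW620) or 10,000 (HCT116) cells/well and transiently transfected with TOPflash for 72 h. Treated for 24 h. Luminescence read with One-Glo after PBS wash, normalised to total protein by BCA on a parallel plate.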
(In a reporter assay the amount or activity of a reporter protein is the signal.)

Data set [5] in a line: Inhibition of CHD1L-mediated TCF transcription in human HCT-116 M-phenotype cells incubated for 24 hrs by TOPflash luciferase reporter assay. The following applies: HCT-116, 24 h. The data set is classed as cell-based. In short, it runs like this:
as §2

Data set [6] concerns SW-620. The data set can be described thus: Cytotoxicity against human SW-620 M-phenotype tumor organoid assessed as reduction in cell viability incubated for 72 hrs by CellTiter Glo assay. The data set is classed as functional, cell-based. The conditions noted are these: SW-620, 72 h. In short, it runs like this: (§3)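 Isolated M-Phenotype cells plated at 2,000 cells/well in ultra-low-attachment round-bottom wells, centrifuged to aggregate, then given 2% Matrigel final. Grown 72 h at 37 °C/5% CO2 to form organoids, then dosed for 72 h. CellTiter Glo 3D added 1:1, shaken 45 min at room temperature, luminescence read. Normalised to 0.5% DMSO vehicle; triplicate experiments, technical n = 3.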

For data set [7], the system named is HCT-116. Put plainly: Cytotoxicity against human HCT-116 M-phenotype tumor organoid assessed as reduction in cell viability incubated for 72 hrs by CellTiter Glo assay. In kind it is functional, cell-based. The following applies: HCT-116, 72 h. In short, it runs like this:
as §3

Data set [8] in a line: Cytotoxicty against CRC102 patient-derived tumor organoid assessed as reduction in cell viability incubated for 72 hrs by CellTiter Glo assay. The data set is classed as functional, tissue-based. The following applies: Homo sapiens, Colon cancer organoid. In short, it runs like this: as §1
Data set [9] can be described thus: Induction of mesenchymal-epithelial transition in human SW-620 M-phenotype tumor organoid assessed as downregulation of vimentin expression by fluorescence analysis. The data set is classed as functional, cell-based. In short, it runs like this:
(§4)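 M-Phenotype organoids carry a dual reporter (VimPro-GFP, EcadPro-RFP). Dose-response over a 72 h treatment; vimentin promoter activity read as GFP fluorescence by 3D high-content imaging and normalised. Duplicate experiments.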

The nature of data set [10]: Induction of mesenchymal-epithelial transition in human HCT-116 M-phenotype tumor organoid assessed as downregulation of vimentin expression by fluorescence analysis. The data set is classed as functional, cell-based. In short, it runs like this:
as §4

Data set [11] deals with SW-620. The data set can be described thus: Inhibition of cell stemness in human SW-620 M-phenotype cells assessed as reduction in colony formation. In kind it is functional, cell-based. In short, it runs like this:
(§5)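 M-Phenotype cells plated at 200 (SW620) or 75 (HCT116) cells/well and treated continuously. Medium and drug replenished every three days over 7–10 days of growth. Colonies imaged by high-content imaging and counted. Duplicate experiments with triplicate technical replicates.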

For data set [12], the system named is HCT-116. The data set can be described thus: Inhibition of cell stemness in human HCT-116 M-phenotype cells assessed as reduction in colony formation. The data set is classed as functional, cell-based. In short, it runs like this:
as §5

The test system of data set [13] is SW-620. Put plainly: Antitumor activity against human SW-620 cells xenografted in athymic nude mouse assessed as decrease in tumor volume at 75 to 125 mg/kg, po measured after 20 to 28 days by caliper method. In kind it is functional, organism-based. The conditions noted are these: dose 75-125 mg/kg, time 20-28 day. In short, it runs like this:
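SW620 EMT dual-reporter M-Phenotype cells, 2 × 10^6 cells/100 μL in 1:1 Matrigel:RPMI 1640, injected subcutaneously into each flank of female athymic nude mice (8 weeks old). Randomised at day 5 to vehicle (10% DMSO, 90% PEG 400), 75 or 125 mg/kg. Oral gavage once daily, 5 days/week, for 28–31 days. Caliper tumour volume twice weekly by 4/3*[…]*(L/2)*(W/2)*(H/2).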
In general terms: In xenograft studies the graft and the host belong to different species.

Data set [14] in a line: Toxicity in athymic nude mouse xenografted with human SW-620 cells assessed as change in body weight at 75 to 125 mg/kg, po measured after 28 days. The conditions noted are these: in vivo, dose 75-125 mg/kg, time 28 day. The data set is classed as organism-based. In short, it runs like this:
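Female athymic nude mice (8 weeks old) bearing subcutaneous SW620 EMT dual-reporter M-Phenotype flank xenografts. Dosed by oral gavage at 75 or 125 mg/kg, or vehicle (10% DMSO, 90% PEG 400), once daily, 5 days/week, for 28–31 days. Body weight recorded twice weekly.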

Activity calls are given as the source filed them. No cut-off for these calls is given here.

As for `Cc1cc(Nc2ccc(NC(=O)Cc3c[nH]c4cc(Cl)ccc34)cc2)nc(N2CCCC2)n1`, the IC50 (in general, the concentration that gives 50% inhibition) in data set [1] is 3.4 µM; in data set [2], 12 µM; in [3], 1.4 µM; in data set [4], 9.6 µM; in [5], 4.2 µM; in [6] it was 2 µM. Also, the concentration for half-maximal inhibition (IC50) in data set [7] is 2.3 µM; in [8], 8.2 µM; in data set [9], 1.8 µM; in data set [10] it was 2.5 µM; in data set [11], 0.5 µM; in [12] it was 0.4 µM.
Regarding `Cc1cc(Nc2ccc(NC(=O)Cc3cc(Br)cs3)cc2)nc(N2CCCC2)n1`, the concentration for half-maximal inhibition (IC50) in data set [1] amounted to 4.2 µM; in [2], 3.3 µM; in data set [3], 2.6 µM; in [4] it was 12 µM; in data set [5] it was 8.7 µM; in data set [6] it was 2.6 µM. For the same molecule, the IC50 was 4.3 µM in data set [7]; 8.3 µM in [8]; 3.3 µM in [9]; 5 µM in [10]; 1.6 µM in data set [11]; 0.8 µM in data set [12]. Further, in [13], the outcome was Active. For the same molecule, in data set [14], the Activity entry is “Non-Toxic”.
With `Cc1cc(Nc2ccc(NC(=O)Cc3c(C)[nH]c4ccccc34)cc2)nc(N2CCCC2)n1`, the IC50 is 4 µM in [1]; 16 µM in [2]; 1.6 µM in data set [3]; 6.4 µM in [4]; 6.9 µM in [5]; 2.3 µM in data set [6]. The IC50 came out at 2.2 µM in [7]; 11 µM in data set [8]; 1.7 µM in data set [9]; 2.7 µM in [10]; 1.6 µM in data set [11]; 0.9 µM in data set [12].
`Cc1cc(Nc2ccc(NC(=O)Cc3cccc4ccccc34)cc2)nc(N2CCCC2)n1`: the concentration for half-maximal inhibition (IC50) in data set [1] turned out to be 3.1 µM; in [2] it was 2.9 µM; in [4] it was 2.2 µM; in [5] it was 5.5 µM; in [7], 2.3 µM; in data set [8], 5.3 µM. In addition, the concentration for half-maximal inhibition (IC50) in data set [9] came to 1.8 µM; in data set [10], 2.6 µM; in [11] it was 0.7 µM; in [12], 0.5 µM.
As to `Cc1cc(Nc2ccc(NC(=O)Cc3c[nH]c4ccccc34)cc2)nc(N2CCCC2)n1`, the IC50 in data set [1] is 6.2 µM; in data set [2], 3.3 µM; in data set [4], 11 µM; in data set [5], 6.9 µM; in data set [6], 1.1 µM; in [7], 1.4 µM. In addition, the IC50 came out at 9 µM in data set [8]; 1.5 µM in data set [9]; 1.9 µM in [10]; 1.1 µM in data set [11]; 0.9 µM in data set [12].
As for `Cc1cc(Nc2ccc(NC(=O)Cc3cc(Cl)nc4ccccc34)cc2)nc(N2CCCC2)n1`, the IC50 in data set [1] was determined as 3.1 µM; in data set [2], 12 µM; in [3], 2.4 µM; in data set [4], 4.9 µM; in data set [5], 4.9 µM; in data set [6], 1.3 µM. Moreover, the IC50 is 2.2 µM in [7]; 3.5 µM in data set [8]; 1.3 µM in data set [9]; 2.6 µM in [10]; 0.3 µM in data set [11]; 0.2 µM in data set [12].
As for `Cc1cc(Nc2ccc(NC(=O)Cc3cccs3)cc2)nc(N2CCCC2)n1`, the IC50 in data set [1] is 16 µM; in data set [2], 4 µM; in data set [3] it was 4.6 µM; in data set [4] it was 43 µM; in [5], 38 µM; in data set [6] it was 8.7 µM. Besides, the half-maximal inhibitory concentration (IC50) in [7] turned out to be 9.4 µM; in data set [8], 21 µM; in [9], 10 µM; in [10], 13 µM; in [12], 3.2 µM.
